Shown are actives, neighbours in structure and some others; about 2.4% of the full set was active somewhere.
MOR-DOR ag = agonists of human mu-delta opioid receptor heterodimerization. P35372+P41143. cells, OPRM1-OPRD1 heterodimerization, luminescence. activation, % at 9.3 µM. 340,000 tested, 0.3% active;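 also: 0% = vehicle-treated cells and 100% = reference agonist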
MC4R ag barr = agonists of human melanocortin 4 receptor (MC4R) beta-arrestin. P32245. 360,000 tested, 0.98% active. U2OS MC4R beta-arrestin complementation, luminescence; percent of melanotan II response, DMSO zero. activation, % at 8.9 µM;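 active = activation above a per-plate cutoff, the mean activation of sample wells on that plate plus 3 SD, cut at about 8% in these data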
Target sequence (P32245 whole entry, looked up): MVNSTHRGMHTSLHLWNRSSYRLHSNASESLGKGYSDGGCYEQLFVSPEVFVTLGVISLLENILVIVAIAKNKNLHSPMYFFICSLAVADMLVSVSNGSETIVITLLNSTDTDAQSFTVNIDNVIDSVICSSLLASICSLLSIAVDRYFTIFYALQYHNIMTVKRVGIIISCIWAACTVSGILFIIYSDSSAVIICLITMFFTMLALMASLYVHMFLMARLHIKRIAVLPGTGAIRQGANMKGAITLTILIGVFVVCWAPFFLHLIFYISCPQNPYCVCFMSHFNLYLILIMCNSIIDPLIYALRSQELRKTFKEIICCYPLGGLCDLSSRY
HTR5A inv ctr = inverse agonist of human HTR5A in OPRM1-OPRD1 counter-screen; P47898; HTR5A cell line, luminescence, inverse agonism; inhibition, % at 9.3 µM; 340,000 tested, 0.083% active; AID 504634; in the data active = inhibition mostly above about 23%, no sharp cut-off; inactive = mostly below about 18%;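 also: 0% = cells with DMSO and 100% = no-cell wells with DMSO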
Target sequence (P47898 whole entry, looked up): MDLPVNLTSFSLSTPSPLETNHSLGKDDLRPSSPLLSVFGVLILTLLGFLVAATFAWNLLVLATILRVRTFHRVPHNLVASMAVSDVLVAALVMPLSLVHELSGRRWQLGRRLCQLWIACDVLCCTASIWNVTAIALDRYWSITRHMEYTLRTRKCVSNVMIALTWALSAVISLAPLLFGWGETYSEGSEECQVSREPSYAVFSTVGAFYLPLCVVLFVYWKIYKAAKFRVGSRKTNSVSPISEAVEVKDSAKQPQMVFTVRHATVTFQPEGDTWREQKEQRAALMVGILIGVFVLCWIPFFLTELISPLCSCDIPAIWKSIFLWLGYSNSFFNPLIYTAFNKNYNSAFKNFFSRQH
MC4R antagonist = antagonists of human melanocortin 4 receptor (MC4R). P32245. MC4R-expressing cells, MTII-stimulated cAMP, LANCE TR-FRET. inhibition, % at 6.5 µM. 360,000 tested, 0.48% active;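 active = inhibition above its plate's cutoff, the mean of tested wells on that plate plus 3 SD, cut at about 29% in these data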;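 also: 0% = Melanotan II alone and 100% = Melanotan II plus saturating MCL0020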
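Assay system: human MC4R-expressing U2OS cells; reagent: Melanotan II stimulation of cells; dosing: 6.5 µM single dose; timing: compound 30 min, challenge 1 h, detection 1 h; signal: TR-FRET cAMP assay; replicates: one well per compound, no replicates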
HTR5A ag = counter-screen for OPRM1-OPRD1 agonists: human HTR5A agonism; P47898; HTR5A agonist assay, luminescence, cell-based; activation, % at 9.3 µM; 340,000 tested, 0.61% active; in the data active = activation mostly above about 9.5%, no sharp cut-off; inactive = mostly below about 7.6%;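 also: 0% = cells with vehicle only and 100% = reference agonist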
OPRM1-OPRD1 inv = inverse agonist of human OPRM1-OPRD1 heterodimerization; P35372+P41143; inhibition, % at 9.3 µM; 340,000 tested, 0.21% active; cell-based MOR-DOR heterodimer luminescence, inverse agonism; in the data active = inhibition above about 22%, passing the limit was not always enough;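 also: 0% = cells with DMSO and 100% = wells without cells with DMSO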
MOR-DOR ag conf = OPRM1-OPRD1 heterodimer agonism, confirmation | shares compounds with MOR-DOR ag | cells, MOR-DOR heterodimerization, luminescence complementation | activation, % at 9.3 µM | 830 tested, 45% active | AID 504904;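 also: 0% = vehicle-treated cells and 100% = reference agonist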
HTR5A ag counter = HTR5A agonism, opioid heterodimer counter-screen; shares compounds with MOR-DOR ag; HTR5A agonist counterscreen, cell luminescence; activation, % at 9.3 µM; 830 tested, 8% active; AID 504905; in the data active = activation above about 17%;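 also: 0% = vehicle-treated cells and 100% = reference agonist response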
Numbers without * were called inactive. Rule as the data show it, unless noted: active = activation above about 18%; inactive = the rest.

How did CN(C(=O)CSc1cc(Cl)ccc1Cl)C1CCS(=O)(=O)C1 (stereo not drawn) do in these assays?
MOR-DOR ag: -2; MC4R ag barr: -2; HTR5A inv ctr: 2; MC4R antagonist: 2; HTR5A ag: 0; OPRM1-OPRD1 inv: 11

How did Brc1ccc(NC2=Nc3ccccc3CC2)cc1 do in these assays?
MOR-DOR ag: 26*; MC4R ag barr: 0; HTR5A inv ctr: 4; MC4R antagonist: 3; HTR5A ag: 1; OPRM1-OPRD1 inv: -165; MOR-DOR ag conf: 230*; HTR5A ag counter: 7

What do the screens show for `CC1c2[nH]c3ccccc3c2CCN1C(=O)Nc1ccccc1` (stereo not drawn)?
MOR-DOR ag: -3; MC4R ag barr: 1; HTR5A inv ctr: -21; MC4R antagonist: -9; HTR5A ag: 9; OPRM1-OPRD1 inv: 11

Results for CCOC(=O)C1=C(C)N(Cc2ccccc2)C(=O)NC1c1ccccc1OS(=O)(=O)c1ccccc1[N+](=O)[O-] (stereo not drawn) ?
MOR-DOR ag: 65*; MC4R ag barr: 0; HTR5A inv ctr: 6; MC4R antagonist: 7; HTR5A ag: -2; OPRM1-OPRD1 inv: -380; MOR-DOR ag conf: 1; HTR5A ag counter: -4

Results for CSc1cc(C)n(-c2ccccc2)c(=S)c1C(C)=O ?
MOR-DOR ag: -2; MC4R ag barr: -3; HTR5A inv ctr: 1; MC4R antagonist: -2; HTR5A ag: 0; OPRM1-OPRD1 inv: 12

What do the screens show for `CCOC(=O)C1(CC2CCCCO2)CCN(Cc2nccn2-c2cccc(C)c2)CC1` (stereo not drawn)?
MOR-DOR ag: 13; MC4R ag barr: 0; HTR5A inv ctr: 6; MC4R antagonist: 2; HTR5A ag: 4; OPRM1-OPRD1 inv: -64

How did CCc1cc2ccc(OC)cc2nc1SCC(=O)Nc1cc(C)on1 do in these assays?
MOR-DOR ag: 22*; MC4R ag barr: 4; HTR5A inv ctr: -23; MC4R antagonist: 6; HTR5A ag: 1; OPRM1-OPRD1 inv: -99; MOR-DOR ag conf: 12; HTR5A ag counter: 20*

What do the screens show for `Cc1cccc2cc(C(c3nnnn3Cc3ccccc3)N3CCN(C)CC3)c(=O)[nH]c12` (stereo not drawn)?
MOR-DOR ag: 35*; MC4R ag barr: -1; HTR5A inv ctr: 0; MC4R antagonist: 3; HTR5A ag: 0; OPRM1-OPRD1 inv: -185; MOR-DOR ag conf: 38*; HTR5A ag counter: 2

What do the screens show for `CCOC(=O)C1(CC2CCCCO2)CCN(Cc2cc(F)ccc2-n2cccn2)CC1` (stereo not drawn)?
MOR-DOR ag: 61*; MC4R ag barr: 2; HTR5A inv ctr: 0; MC4R antagonist: 26; HTR5A ag: -4; OPRM1-OPRD1 inv: -298; MOR-DOR ag conf: 66*; HTR5A ag counter: 2

What do the screens show for `c1ccc2c(c1)[nH]c1c(N3CCC4(CC3)OCCO4)ncnc12`?
MOR-DOR ag: 1; MC4R ag barr: -2; HTR5A inv ctr: -18; MC4R antagonist: 4; HTR5A ag: 6; OPRM1-OPRD1 inv: -6

What do the screens show for `CC(C)n1ncc2c(C(=O)Nc3cccc(C#N)c3)cc(C3CC3)nc21`?
MOR-DOR ag: 184*; MC4R ag barr: 4; HTR5A inv ctr: -39; MC4R antagonist: 6; HTR5A ag: 14; OPRM1-OPRD1 inv: inactive; MOR-DOR ag conf: 216*; HTR5A ag counter: 5

What do the screens show for `NC(=O)c1cc(N=Nc2c(N)[nH]n(-c3c(Cl)cc(Cl)cc3Cl)c2=O)ccc1Cl`?
MOR-DOR ag: -4; MC4R ag barr: -3; HTR5A inv ctr: 9; MC4R antagonist: -2; HTR5A ag: -3; OPRM1-OPRD1 inv: 20

Results for N#CCC(=O)N/N=C/c1cn(Cc2ccc(Cl)cc2Cl)c2ccccc12 ?
MOR-DOR ag: 20*; MC4R ag barr: 17*; HTR5A inv ctr: -6; MC4R antagonist: 1; HTR5A ag: 5; OPRM1-OPRD1 inv: -103; MOR-DOR ag conf: 2; HTR5A ag counter: 9

Results for COc1cccc(CC2(CO)CCCN(Cc3ccc(OC)c(C)c3OC)C2)c1 (stereo not drawn) ?
MOR-DOR ag: -1; MC4R ag barr: 0; HTR5A inv ctr: -9; MC4R antagonist: 1; HTR5A ag: 2; OPRM1-OPRD1 inv: 4

What do the screens show for `Cc1cc2c(=Cc3ccc(N(C)C)cc3)c3ccccc3n2[n+]1C`?
MOR-DOR ag: -3; MC4R ag barr: -4; HTR5A inv ctr: 10; MC4R antagonist: -33; HTR5A ag: -3; OPRM1-OPRD1 inv: 13

Results for CC(=O)Nc1ccc(S(=O)(=O)Nc2cccc3cccnc23)cc1 ?
MOR-DOR ag: -5; MC4R ag barr: -2; HTR5A inv ctr: 20; MC4R antagonist: -5; HTR5A ag: -8; OPRM1-OPRD1 inv: 26

How did CCCCN1CCN=C1N(C)C do in these assays?
MOR-DOR ag: -1; MC4R ag barr: -1; HTR5A inv ctr: 7; MC4R antagonist: 4; HTR5A ag: -3; OPRM1-OPRD1 inv: 7

How did COC(=O)C(Cc1cccc(C)n1)(c1ccccc1)c1ccccc1 do in these assays?
MOR-DOR ag: 113*; MC4R ag barr: 0; HTR5A inv ctr: 0; MC4R antagonist: 10; HTR5A ag: 0; OPRM1-OPRD1 inv: inactive; MOR-DOR ag conf: 153*; HTR5A ag counter: 2

Results for COc1ccc(OC)c(S(=O)(=O)NC(=O)C2(C)CCN2C(=O)Cc2ccccc2Cl)c1 (stereo not drawn) ?
MC4R ag barr: -1; MC4R antagonist: 10

Results for COc1cccc2[nH]c(C(=O)NCc3ccccc3)cc12 ?
MOR-DOR ag: -2; MC4R ag barr: -2; HTR5A inv ctr: -13; MC4R antagonist: 1; HTR5A ag: 4; OPRM1-OPRD1 inv: 10

What do the screens show for `CN(C)C(CNC(=O)c1ccc2nc[nH]c2c1)c1ccccc1` (stereo not drawn)?
MOR-DOR ag: 25*; MC4R ag barr: -2; HTR5A inv ctr: -12; MC4R antagonist: 15; HTR5A ag: 4; OPRM1-OPRD1 inv: -126; MOR-DOR ag conf: 7; HTR5A ag counter: 8

How did CN(C)C(CNC(=O)c1ccc(Cl)c(S(=O)(=O)N2CCCCCC2)c1)c1ccccc1 (stereo not drawn) do in these assays?
MOR-DOR ag: 36*; MC4R ag barr: -1; HTR5A inv ctr: -13; MC4R antagonist: 5; HTR5A ag: 4; OPRM1-OPRD1 inv: -187; MOR-DOR ag conf: 1; HTR5A ag counter: -3

What do the screens show for `OCC1(Cc2ccccc2F)CCCN(Cc2c(F)ccc(F)c2F)C1` (stereo not drawn)?
MOR-DOR ag: 5; MC4R ag barr: 1; HTR5A inv ctr: -16; MC4R antagonist: -4; HTR5A ag: 6; OPRM1-OPRD1 inv: -27
